Screens as filed in PubChem BioAssay.
This is a sample that favours compounds with a hit; in the whole collection about 3% have one here.
PLC-beta3 inh: PLC-beta3 (human) inhibition, primary screen; Q01970; Purified PLC-beta3, fluorogenic substrate, fluorescence; inhibition, % at 12.2 µM; hit rate 0.18% among 370,000; AID 720704; in the data active = inhibition above about 11%;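 also: 0% = median of compound wells on plate and 100% = full blocker control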
DDE Tn7 FP inh: disrupts Tn7 cyclic peptide binding to fibrin D-Dimer-E complex; P02675; FP displacement of FITC-Tn7 peptide from fibrin DD(E); 0% = median of compound wells per plate; inhibition, % at 8.3 µM; hit rate 0.13% among 370,000; AID 720508;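 active = inhibition above the mean of compounds falling within the control limits plus 3 SD of them, cut at about 14% in these data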;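 also: 0% = plate median of compound wells and 100% = 10 µM Aha-Tn7 peptide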
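Measure: % inhibition scaled between sample-field median and high-control FP; Test system: human fibrin DD(E); Quantity: 2 µM final DD(E) protein; Doses: one dose, 8.3 µM nominal; Schedule: compound with protein 10 min, then 3 h after probe, room temperature; Detection: fluorescence polarization; Medium: Tris buffer with calcium and detergent, pH 7.8.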
proKLK7 act: proKLK7 (human) activation, primary screen. AID 652039. hit rate 0.9% among 370,000. activation, % at 7 µM. purified proKLK7, EDANS-DABCYL substrate fluorescence; 100% is mature enzyme control, 0% vehicle. P49862;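 active = activation above the mean of all tested compounds plus 3 SD, computed per campaign excluding outliers beyond control limits, cut at about 13% in these data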
Target sequence (P49862 whole entry, looked up): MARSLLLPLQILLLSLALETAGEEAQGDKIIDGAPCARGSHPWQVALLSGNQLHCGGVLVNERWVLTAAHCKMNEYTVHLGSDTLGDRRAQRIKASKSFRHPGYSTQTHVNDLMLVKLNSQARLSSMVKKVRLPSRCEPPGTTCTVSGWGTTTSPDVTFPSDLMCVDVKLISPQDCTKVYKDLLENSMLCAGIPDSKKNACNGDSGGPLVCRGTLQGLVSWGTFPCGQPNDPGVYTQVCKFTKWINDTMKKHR
NRP1-CendR mod: NRP-1/CendR interaction modulation; O14786; FAM-RPARPAR peptide binding to NRP-1, fluorescence polarization; inhibition, % at 25 µM; hit rate 0.85% among 360,000; AID 602438;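 active = inhibition or corrected inhibition above about 18%, plus a signal ratio from 0.5 to 1.5, limit read from the data, passing the limit was not always enough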
Tn6 DDE FP: inhibitors of Tn6 peptide binding to human fibrin DD(E); P02675; Fibrin DD(E) TRITC-Tn6 fluorescence polarization displacement; inhibition, % at 8.3 µM; hit rate 0.21% among 370,000;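 active = inhibition above a per-campaign cutoff: mean of compounds within control limits plus 3 SD, cut at about 15% in these data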;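 also: 0% = median of all compound wells on the plate and 100% = blocking peptide control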
PLC-gamma1 inh: inhibitors of human phospholipase C gamma1; P19174; purified PLC-gamma1, fluorogenic substrate, fluorescence; inhibition, % at 12.2 µM; hit rate 0.84% among 370,000; AID 720700
PLCg1 ctr: counter-screen for PLC-beta3 inhibitors: inhibitors of human PLC-gamma1 | shares compounds with PLC-gamma1 inh | purified PLC-gamma1, fluorogenic substrate, fluorescence | inhibition, % at 12.3 µM | hit rate 3.1% among 3,300 | AID 743258
PLCbeta3 conf: human PLC-beta3 inhibition, confirmation; shares compounds with PLC-gamma1 inh; hit rate 1% among 3,300; purified PLC-beta3, fluorogenic substrate fluorescence; inhibition, % at 12.3 µM; in the data active = inhibition above about 11%
Numbers without * were called inactive. Rule as the data show it, unless noted: active = inhibition above about 9.5%; inactive = the rest.

For O=[N+]([O-])c1ccc2c(c1)CO[C@]21O[C@H](CCO)C[C@H](O)[C@H]1O the results were PLC-beta3 inh -4, DDE Tn7 FP inh -5, proKLK7 act 0, Tn6 DDE FP -8 and PLC-gamma1 inh 1.
Screening COC(=O)C[C@H]1CC[C@@H]2[C@@H](COc3ccc(NC(=O)c4ccccc4)cc3C(=O)N2C)O1 returned PLC-beta3 inh 4, DDE Tn7 FP inh -6, proKLK7 act 0, Tn6 DDE FP 7 and PLC-gamma1 inh 2.
Screening COc1ccc(NS(=O)(=O)Cc2ccccc2Cl)cn1 returned PLC-beta3 inh 3, DDE Tn7 FP inh -3, proKLK7 act 0, NRP1-CendR mod -1, Tn6 DDE FP 0, PLC-gamma1 inh 12*, PLCg1 ctr -1 and PLCbeta3 conf 5.
CC(NS(C)(=O)=O)C(c1cccs1)N1CCN(c2ccc(F)cc2)CC1 (configuration not stated) was read as PLC-beta3 inh 1, DDE Tn7 FP inh -3, proKLK7 act -1, NRP1-CendR mod 7, Tn6 DDE FP 5 and PLC-gamma1 inh 2.
`C=CCC[C@@H](Cc1ccc(F)cc1)C(=O)OC[C@@H](NC(=O)[C@@H](CC=C)CC(=O)N(CCO)Cc1ccccc1)c1ccccc1` gave PLC-beta3 inh 7, DDE Tn7 FP inh -4, proKLK7 act 0, NRP1-CendR mod 1, Tn6 DDE FP -10, PLC-gamma1 inh 14*, PLCg1 ctr -7 and PLCbeta3 conf -5.
`Nc1nc(SCC(=O)Nc2ccccc2-c2ccccc2)n[nH]1` gave PLC-beta3 inh 1, DDE Tn7 FP inh 8, proKLK7 act 0, NRP1-CendR mod -14, Tn6 DDE FP 6 and PLC-gamma1 inh -2.
`COC(=O)C1CN(CCO)CCS(=O)(=O)N1Cc1cn(Cc2cccc(Cl)c2)nn1` (configuration not stated) gave PLC-beta3 inh 5, DDE Tn7 FP inh -2, proKLK7 act 1, Tn6 DDE FP 0 and PLC-gamma1 inh 0.
For COc1ccc(C(C[N+](=O)[O-])c2c(C)[nH]n(-c3ccccc3)c2=O)cc1 (configuration not stated) the results were PLC-beta3 inh -1, DDE Tn7 FP inh 2, proKLK7 act -1, NRP1-CendR mod -3, Tn6 DDE FP -2, PLC-gamma1 inh 10*, PLCg1 ctr 3 and PLCbeta3 conf 6.
`CCCCCCCCN1C(=O)[C@@H](CC(=O)N2CCC(c3ccccc3)CC2)C[C@@]2(C(=O)OC)C1=C[C@H](COCc1ccccc1)O[C@@H]2C` gave PLC-beta3 inh 1, DDE Tn7 FP inh 0, proKLK7 act 0, Tn6 DDE FP 0 and PLC-gamma1 inh 5.
Screening CC(=O)N1CCC(C(=O)Nc2ccc(S(=O)(=O)N3CCC(C)CC3)cc2)CC1 returned PLC-beta3 inh 0, DDE Tn7 FP inh -2, proKLK7 act 0, NRP1-CendR mod 15, Tn6 DDE FP -1, PLC-gamma1 inh 9.6*, PLCg1 ctr -1 and PLCbeta3 conf 0.
COc1ccc2nc(C)cc(Nc3ccc(C(=O)O)cc3)c2c1 was read as NRP1-CendR mod 6.
Screening C#CCN1CC(N(C)CCOC(=O)c2cc3ccccc3[nH]2)CS1(=O)=O (configuration not stated) returned PLC-beta3 inh -5, DDE Tn7 FP inh -7, proKLK7 act 1, Tn6 DDE FP -6 and PLC-gamma1 inh -3.
Screening CCn1c(COc2ccccc2C)nnc1SCC(=O)N1CCCCC1 returned PLC-beta3 inh 1, DDE Tn7 FP inh -5, proKLK7 act 0, NRP1-CendR mod -12, Tn6 DDE FP 6, PLC-gamma1 inh 14*, PLCg1 ctr -3 and PLCbeta3 conf -2.
Screening O=C(CSc1nc2ncccc2[nH]1)NCc1ccccc1 returned PLC-beta3 inh 0, DDE Tn7 FP inh 7, proKLK7 act 0, NRP1-CendR mod 6, Tn6 DDE FP -2 and PLC-gamma1 inh -1.
For CCCc1nc2c(=O)n(C)c(=O)nc-2n(C)n1 the results were PLC-beta3 inh -6, DDE Tn7 FP inh 0, proKLK7 act 0, NRP1-CendR mod 14, Tn6 DDE FP -2, PLC-gamma1 inh 55*, PLCg1 ctr 43* and PLCbeta3 conf 3.
For O=C(NCCc1ccccn1)c1cccc(S(=O)(=O)N2CCCCCC2)c1 the results were PLC-beta3 inh 14*, DDE Tn7 FP inh 8, proKLK7 act 0, NRP1-CendR mod 2, Tn6 DDE FP 2, PLC-gamma1 inh 15*, PLCg1 ctr 0 and PLCbeta3 conf 1.
Screening Cc1ccc(S(=O)(=O)N2CCC(C(=O)Nc3nnc(C4CCCC4)s3)CC2)cc1 returned PLC-beta3 inh 7, DDE Tn7 FP inh -6, proKLK7 act 0, NRP1-CendR mod 0, Tn6 DDE FP 5, PLC-gamma1 inh 15*, PLCg1 ctr -2 and PLCbeta3 conf -1.
FC(F)(F)C1=Nc2cccc3cccc(c23)N1 was read as PLC-beta3 inh 4, DDE Tn7 FP inh 3, proKLK7 act 0, NRP1-CendR mod 38*, Tn6 DDE FP -29, PLC-gamma1 inh 13*, PLCg1 ctr 12* and PLCbeta3 conf 10.
For O=C(COc1ccc(F)cc1Cl)Nc1nnc(-c2ccc(F)c(F)c2)o1 the results were PLC-beta3 inh -6, DDE Tn7 FP inh 6, Tn6 DDE FP 3 and PLC-gamma1 inh -6.
Cc1nc([N+](=O)[O-])c(Sc2nc3ccc([N+](=O)[O-])cc3[nH]2)n1Cc1ccccc1 was read as PLC-beta3 inh 6, DDE Tn7 FP inh -6, proKLK7 act 0, NRP1-CendR mod -3, Tn6 DDE FP -4, PLC-gamma1 inh 12*, PLCg1 ctr 3 and PLCbeta3 conf -1.
For CC(C)C(NC(=O)OCc1ccccc1)C(=O)NCC(=O)OC(C)(C)C (configuration not stated) the results were PLC-beta3 inh 15*, DDE Tn7 FP inh 3, proKLK7 act 0, NRP1-CendR mod 16, Tn6 DDE FP -5, PLC-gamma1 inh 2, PLCg1 ctr 8 and PLCbeta3 conf 3.
